Ecoli WT expand: blocks growth of wild type E. coli BW25113. OD600 absorbance. growth inhibition, % at 100 µM. hit rate 0.15% among 98,000. AID 710;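 active = growth inhibition above about 50% at one test dose, limit read from the data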;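 also: growth measured after 20 h incubation at 37 °C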
Ecoli tolC: blocks growth of E. coli BW25113 tolC mutant | AID 573 | growth inhibition, % at 10 µM (by protocol) | hit rate 2.2% among 65,000 | OD615;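 active = growth inhibition at or above a cutoff equal to the mean over every tested compound plus 3 SD, cut at about 60% in these data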;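 also: growth measured after 20 h incubation at 37 °C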
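Test system: tolC-deleted E. coli BW25113; medium: LB with kanamycin 50 µg/mL; compound: single-point testing at 10 µM; incubation: 20 h compound exposure of bacteria at 37 °C; signal: OD at 615 nm; evaluation: growth inhibition in percent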
CYP2C19 inh: blocks human cytochrome P450 2C19. P33261. CYP2C19 Supersomes, luciferin-H EGE luminescence, 30 min. inhibition, % at 5 µM. hit rate 21% among 96,000. AID 778;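 active = CYP2C19 inhibition above a set limit at 5 µM in the primary screen, cut at about 50% in these data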;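 also: plate controls were negative control wells for no effect and 2.5 mM tranylcypromine positive control for full effect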
Target sequence (P33261 whole entry, looked up): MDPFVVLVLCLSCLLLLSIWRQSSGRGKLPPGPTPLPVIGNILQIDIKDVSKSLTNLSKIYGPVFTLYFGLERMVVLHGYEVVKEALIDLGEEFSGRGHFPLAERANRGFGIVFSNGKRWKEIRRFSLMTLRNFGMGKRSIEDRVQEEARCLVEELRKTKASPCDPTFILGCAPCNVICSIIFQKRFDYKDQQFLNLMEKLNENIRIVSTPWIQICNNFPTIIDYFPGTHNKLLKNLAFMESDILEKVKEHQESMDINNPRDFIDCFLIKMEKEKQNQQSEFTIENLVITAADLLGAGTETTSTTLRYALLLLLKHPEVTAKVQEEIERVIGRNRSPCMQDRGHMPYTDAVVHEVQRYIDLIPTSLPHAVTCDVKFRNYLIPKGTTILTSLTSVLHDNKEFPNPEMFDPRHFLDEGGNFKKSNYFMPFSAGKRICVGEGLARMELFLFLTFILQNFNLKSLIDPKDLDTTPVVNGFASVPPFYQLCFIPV
CYP2C9 act: activators of human CYP2C9; P11712; recombinant CYP2C9, luciferin-H conversion, luminescence; stronger effect = higher value; factor 1 = untreated enzyme, 0 = blocked; activation factor at 5 µM; hit rate 1.4% among 96,000; AID 1024;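 active = activation factor of 2 or more for CYP2C9 at a 5 µM dose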;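 also: 0 = sulfaphenazole-blocked wells and 1 = vehicle-only wells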
CYP2C9 inh: inhibitors of human CYP2C9; P11712; CYP2C9 Supersomes, luciferin-H conversion, luminescence; inhibition, % at 5 µM; hit rate 20% among 96,000;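 active = blocking of liver enzyme CYP2C9 beyond about 50% at 5 µM, limit read from the data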
CYP2C19 act: cytochrome P450 2C19 (human) activation; recombinant CYP2C19, luciferin-H EGE luminescence; stronger effect = higher value; 0 = fully inhibited enzyme, 1 = untreated enzyme; 96,000 tested, under 10 active; activation factor at 5 µM;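 active = activation factor of at least 2 at 5 µM in the primary screen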;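 also: 0 = wells with 2.5 mM tranylcypromine and 1 = vehicle-only wells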
* hit, by the source's call; · = no result given. Compounds with a hit are over-represented: about 29% of the library has one in this group of screens.

SMILES	Ecoli WT expand	Ecoli tolC	CYP2C19 inh	CYP2C9 act	CYP2C9 inh	CYP2C19 act
CC(=O)OC1c2ccccc2C(=O)N1c1ccccc1C (stereo not drawn)	6	-11	0	1	-2	1
O=S(=O)(Nc1ccc2c(c1)nc1n2CCOC1)c1ccc(Cl)cc1	-5	13	49	0.3	73*	0.5
Cn1c(=O)c2c(nc(Oc3ccccn3)n2C)n(C)c1=O	·	·	-7	1	-2	1.1
CCc1c(C)[nH]c2c(C)cccc2c1=O	5	·	0	1	3	1
NS(=O)(=O)c1ccc(CCNC(=O)c2ccc(S(=O)(=O)N3CCCCC3)cc2)cc1	2	·	40	0.4	61*	0.6
COc1ccc(-c2[nH]ncc2/C=N\NS(=O)(=O)c2ccc(Cl)cc2)cc1	0	·	90*	0.3	68*	0.1
O=C(CCSc1nc(-c2ccco2)cc(C(F)(F)F)n1)NCC1CCCO1 (stereo not drawn)	-1	19	67*	1.4	-39	0.3
O=C(CSc1nnc(-c2ccco2)o1)c1ccccc1	3	3	6	0.9	14	0.9
Cc1cc(COc2ccccc2O)on1	0	·	3	1.1	-9	1
COc1cc2c(cc1OC)C(C(=O)O)C(c1cc(Br)c(O)c(OC)c1)N(C)C2=O (stereo not drawn)	-1	-15	-4	0.9	12	1
CCOC(=O)CNc1nc(-c2ccncc2)nc2ccccc12	8	14	48	0.4	58*	0.5
O=C(Nc1ccc2c(c1)OCO2)C1CCN(Cc2cnn(-c3ccccc3)c2-n2cccc2)CC1	-3	19	21	0.3	69*	0.8
CCOC(=O)N1CCN(C(=O)c2cccc(NC(=O)c3ccco3)c2)CC1	-1	-3	14	0.9	7	0.9
Cc1cc(C)c(C(=O)CSC2=NC(N)=C(C#N)C3(CCCCC3)C2C(N)=O)cc1C (stereo not drawn)	-3	·	41	0.9	7	0.6
Cc1ccsc1C(=O)OCC(=O)NCc1ccc2c(c1)OCO2	-10	1	60*	0.3	72*	0.4
COc1ccccc1C(=O)Nc1ccccc1N1CCOCC1	3	·	37	0.5	46	0.6
CC1=C(C(=O)Nc2cccnc2)C(c2ccc(C(C)C)cc2)n2ncnc2N1 (stereo not drawn)	-3	-6	·	·	·	·
Cc1ccccc1N(C(=O)Cn1nnc2ccccc21)C(C(=O)NCc1ccco1)c1ccncc1 (stereo not drawn)	-3	-5	28	0.8	23	0.7
Cc1ccc(OCCN2CCCCCC2)c(C)c1	5	-7	58*	0.8	15	0.4
Cn1c(=O)c2c(nc(NCc3ccc4c(c3)OCO4)n2Cc2ccccc2)n(C)c1=O	-12	16	56*	0.3	65*	0.4
COc1cccc(NC(=O)Cn2c(=O)oc3ccccc32)c1	-2	-5	68*	0.6	38	0.3
CCCn1c(N)c(C(=O)CSc2nc(C)cs2)c(=O)n(C)c1=O	2	·	31	0.8	19	0.7
CCN(CC)C(=O)CN1C(=O)C2CC=C(Cl)CC2C1=O (stereo not drawn)	8	20	1	1	-2	1
COC(=O)c1cccc(NC(=O)CSc2nnc(COc3ccc(C#N)cc3)n2-c2ccccc2)c1	4	6	39	0.3	69*	0.6
O=C(c1ccc(Cl)cc1)N1CCN(c2nc(N3CCCCC3)nc(N3CCCCC3)n2)CC1	·	12	·	·	·	·
SMILES	Ecoli WT expand	Ecoli tolC	CYP2C19 inh	CYP2C9 act	CYP2C9 inh	CYP2C19 act
CCOc1ccccc1OCCOc1cccc(C(F)(F)F)c1	-3	·	20	1.4	-35	0.8
N#C/C(=C\c1ccccc1Cl)C(=O)NC(=O)Oc1ccccc1	2	·	-1	1.2	-23	1
O=C(CCn1ccc2ccccc21)NC1CCCc2ccccc21 (stereo not drawn)	-7	·	93*	0.4	60*	0.1
C=CCn1c(SCCC(=O)O)nnc1-c1cccs1	2	-10	·	·	·	·
CCOc1cc(-c2cc(-c3ccccc3)nc(N)c2C#N)ccc1O	-12	·	52*	0.5	54*	0.5
C/C(=N\OC(=O)c1ccc(OC(C)C)cc1)c1ccc(C)c(C)c1	-16	·	56*	0.4	56*	0.4
COCCCNC(=O)CC(NS(=O)(=O)c1ccc(Cl)cc1)c1ccc(OC)cc1 (stereo not drawn)	1	·	55*	1.2	-16	0.5
COc1cccc(CNC(=O)C2CCC(CNS(=O)(=O)c3cccc4nsnc34)CC2)c1 (stereo not drawn)	3	·	16	0.7	28	0.8
CC(Oc1ccc(Cl)cc1Cl)C(=O)Nc1ccncc1 (stereo not drawn)	14	12	100*	0	98*	0
CCN(CC)CCCN(Cc1cc2ccc(C)c(C)c2[nH]c1=O)C(=O)NC1CCCCC1	7	·	-5	1	-2	1.1
COc1ccccc1NC(=O)CSc1nnc(-c2ccccn2)n1Cc1ccco1	5	18	38	0.2	77*	0.6
CCn1c(SCC(=O)NCc2ccco2)nc2c(c1=O)SC(C)C2 (stereo not drawn)	-3	-9	-7	0.7	28	1.1
O=S(=O)(c1ccc2c(c1)nc1n2CCC1)N1CCOCC1	-2	-19	·	·	·	·
O=C1CC(=C(c2ccccc2)c2ccccc2)C(=O)N1CCCCN1CCN(c2ccccc2)CC1	-12	·	44	0.3	73*	0.6
COc1ccccc1-c1cc(C(=O)Nc2cc(C)on2)no1	-7	-1	1	1.9	-92	1
O=C(Cn1c(=O)n(-c2ccc(F)cc2)c(=O)c2sccc21)N1CCCC1	2	-16	-6	1.1	-14	1.1
Cc1cccc(OCCn2c(NC(=O)c3ccco3)nc3ccccc32)c1	-6	98*	9	1	5	0.9
FC(F)(F)c1cccc(-c2ccc(-c3csnn3)o2)c1	2	-10	56*	0.8	23	0.4
CCOc1ccccc1N(CC(=O)Nc1cc(OC)ccc1OC)S(C)(=O)=O	-6	·	96*	0.2	84*	0
Cc1cc(NC(=O)c2ccco2)no1	1	·	1	0.9	10	1
Cc1[nH]n(-c2ccccc2)c(=O)c1CCOC(=O)c1cccc(C(F)(F)F)c1	6	·	78*	1	-2	0.2
COc1ccc(CSc2nnc(C)n2N)cc1	2	-25	-10	1.1	-14	1.1
CCCc1cc(-c2[nH]ncc2-c2ccc3c(c2)OCCCO3)c(O)cc1O	15	100*	100*	0	100*	0
CCOC(=O)c1ccc(NC2OC(=O)c3ccccc32)cc1 (stereo not drawn)	16	-15	37	1	-1	0.6

Screening data from PubChem BioAssay.
